Data set [1] has as its target T1, Nuclear receptor ROR-alpha (Homo sapiens, UniProt P35398).
T1 sequence (P35398 whole entry): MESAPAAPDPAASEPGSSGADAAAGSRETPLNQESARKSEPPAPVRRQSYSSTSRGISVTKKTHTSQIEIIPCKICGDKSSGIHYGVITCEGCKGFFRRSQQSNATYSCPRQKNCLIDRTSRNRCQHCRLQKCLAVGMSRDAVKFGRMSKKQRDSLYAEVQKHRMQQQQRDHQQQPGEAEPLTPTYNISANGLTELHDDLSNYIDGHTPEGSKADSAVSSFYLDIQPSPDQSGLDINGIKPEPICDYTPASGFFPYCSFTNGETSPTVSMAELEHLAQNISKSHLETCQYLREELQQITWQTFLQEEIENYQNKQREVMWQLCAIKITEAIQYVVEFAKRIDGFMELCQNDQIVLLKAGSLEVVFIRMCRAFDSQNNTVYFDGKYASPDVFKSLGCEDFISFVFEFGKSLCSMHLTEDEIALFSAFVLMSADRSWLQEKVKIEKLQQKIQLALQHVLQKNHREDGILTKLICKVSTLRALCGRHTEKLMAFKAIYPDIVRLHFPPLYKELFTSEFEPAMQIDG
As to the kind of experiment: Inverse agonist activity at Gal4 DNA binding domain-tagged human RORalpha expressed in HEK293T cells assessed as effect on receptor-mediated transcriptional activity by luciferase reporter gene assay. In kind it is cell-based, HEK-293T. In outline:
(§1)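 Gal4 reporter assay in 293T cells with the same format as the RORγ Gal4 assay, using Gal4DBD:RORαLBD or Gal4DBD:RORβLBD constructs. Transfection, then compound treatment, then lysis and dual-flash luciferase luminescence. Activity measured in dose-response.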

Data set [2] concerns the target T2, Nuclear receptor ROR-beta (Homo sapiens, UniProt Q92753).
T2 sequence (Q92753 whole entry): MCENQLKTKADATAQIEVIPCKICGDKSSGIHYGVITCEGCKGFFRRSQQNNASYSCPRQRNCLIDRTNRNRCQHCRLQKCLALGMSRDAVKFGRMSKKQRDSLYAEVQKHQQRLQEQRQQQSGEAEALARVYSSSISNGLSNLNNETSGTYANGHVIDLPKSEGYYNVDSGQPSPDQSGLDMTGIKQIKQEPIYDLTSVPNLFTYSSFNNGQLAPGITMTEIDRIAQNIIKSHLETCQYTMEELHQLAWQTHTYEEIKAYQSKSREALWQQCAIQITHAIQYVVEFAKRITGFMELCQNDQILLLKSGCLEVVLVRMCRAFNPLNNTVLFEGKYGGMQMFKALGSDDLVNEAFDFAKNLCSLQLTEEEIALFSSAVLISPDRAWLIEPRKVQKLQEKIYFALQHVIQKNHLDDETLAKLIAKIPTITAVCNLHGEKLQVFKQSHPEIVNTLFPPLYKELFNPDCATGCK
In words: Inverse agonist activity at Gal4 DNA binding domain-tagged human RORbeta expressed in HEK293T cells assessed as effect on receptor-mediated transcriptional activity by luciferase reporter gene assay. The class given is cell-based, HEK-293T. The procedure, abridged: as §1

Data set [3] can be described thus: Cmax in rat at 10 mg/kg, po. The class given is ADME, organism-based. On the set-up: dose 10 mg/kg, route oral. As to conditions: in vivo.
Data set [4] can be described thus: Oral bioavailability in rat at 10 mg/kg. The class given is ADME, organism-based. The note with it: in vivo.
Data set [5] is described as follows: AUC (infinity) in rat at 2 mg/kg, iv. On the set-up: dose 2 mg/kg, time infinity, route intravenous. The class given is ADME, organism-based. As to conditions: in vivo. In outline:
(§2)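 Rat PK; iv dosing at 2.0 mg/Kg in SPEW vehicle, oral dosing at 10 mg/Kg in 0.1% CMC-0.2%Tween; AUCinf reported in ng*hr/mL.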

The nature of data set [6]: AUC (infinity) in rat at 10 mg/kg, po. In kind it is ADME, organism-based. On the set-up: dose 10 mg/kg, route oral, time infinity. The note with it: in vivo. In outline: as §2
The target in data set [7] is T3, Nuclear receptor subfamily 1 group I member 2 (Homo sapiens, UniProt O75469).
T3 sequence (O75469 whole entry): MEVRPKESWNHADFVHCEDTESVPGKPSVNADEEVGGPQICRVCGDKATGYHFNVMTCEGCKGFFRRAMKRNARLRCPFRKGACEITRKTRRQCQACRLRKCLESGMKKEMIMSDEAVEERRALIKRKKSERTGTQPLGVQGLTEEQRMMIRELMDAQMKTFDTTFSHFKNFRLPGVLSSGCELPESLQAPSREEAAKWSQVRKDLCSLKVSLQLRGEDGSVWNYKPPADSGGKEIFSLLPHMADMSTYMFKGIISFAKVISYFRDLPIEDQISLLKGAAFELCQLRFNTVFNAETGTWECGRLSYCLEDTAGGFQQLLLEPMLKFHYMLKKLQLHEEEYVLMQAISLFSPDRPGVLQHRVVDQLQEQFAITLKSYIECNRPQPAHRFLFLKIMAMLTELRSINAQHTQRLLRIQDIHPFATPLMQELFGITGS
As to the kind of experiment: Agonist activity at Gal4 DNA binding domain-tagged human PXR ligand binding domain expressed in HEK293 cells assessed as activation of receptor-mediated transcriptional activity by luciferase reporter gene assay. The class given is cell-based. In outline: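 Screened by ChemPartner as a cell-based transient co-transfection reporter assay in HEK293 cells, using a Gal4DBD-human NR LBD construct with UAS-Luc. Run in agonist mode, read as % activation at a single concentration. Commercial reference compounds were profiled in the same assay for validation.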
(In general: In a reporter assay the amount or activity of a reporter protein is the signal.)

Data set [8] in a line: Clearance in rat hepatocytes relative to hepatic blood flow. In kind it is ADME, cell-based, Liver, Hepatocyte. The note with it: read-out: CLH.
The nature of data set [9]: Cmax in rat at 2 mg/kg, iv. The class given is ADME, organism-based. On the set-up: dose 2 mg/kg, route intravenous. The note with it: in vivo. In outline: (§3)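 Rats dosed at 2.0 mg/kg intravenously in SPEW vehicle. Plasma exposure profiled for T1/2 and Cmax.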
Data set [10] is described as follows: Half life in rat at 2 mg/kg, iv. In kind it is ADME, organism-based. As to conditions: in vivo. The procedure, abridged: as §3
For another data set, the system named is Rattus norvegicus. As to the kind of experiment: Clearance in rat at 2 mg/kg, iv relative to hepatic blood flow. In kind it is ADME, organism-based, Liver. As to conditions: in vivo. In outline:
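Rats given 2.0 mg/kg iv in SPEW vehicle. Clearance is expressed as % of hepatic blood flow (%Qh).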

Data set [11] addresses T3, Nuclear receptor subfamily 1 group I member 2. In words: Antagonist activity at Gal4 DNA binding domain-tagged human PXR ligand binding domain expressed in HEK293 cells assessed as inhibition of receptor-mediated transcriptional activity by luciferase reporter gene assay. The class given is cell-based. In outline:
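Screened by ChemPartner in HEK293 cells transiently co-transfected with a Gal4DBD-human NR LBD construct and a UAS-Luc reporter. Run in antagonist mode, read as % inhibition at a single concentration. Commercial reference compounds were run alongside in the same assay.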

A short description of data set [12]: Clearance in human hepatocytes relative to hepatic blood flow. The class given is ADME, cell-based, Liver, Hepatocyte. As to conditions: read-out: CLH.
Data set [13] is described as follows: Inhibition of CYP450 (unknown origin). The note with it: human. The class given is ADME.
Data set [14] is described as follows: Apparent permeability from basolateral to apical side in human Caco2 cells. In kind it is ADME, cell-based. The note with it: Caco-2. For orientation: Passage across Caco-2 layers is used to estimate intestinal permeability.
The nature of data set [15]: Apparent permeability from apical to basolateral side in human Caco2 cells. In kind it is ADME, cell-based. As to conditions: Caco-2.
Data set [16] has as its target T4, Nuclear receptor ROR-gamma (Homo sapiens, UniProt P51449).
T4 sequence (P51449 whole entry): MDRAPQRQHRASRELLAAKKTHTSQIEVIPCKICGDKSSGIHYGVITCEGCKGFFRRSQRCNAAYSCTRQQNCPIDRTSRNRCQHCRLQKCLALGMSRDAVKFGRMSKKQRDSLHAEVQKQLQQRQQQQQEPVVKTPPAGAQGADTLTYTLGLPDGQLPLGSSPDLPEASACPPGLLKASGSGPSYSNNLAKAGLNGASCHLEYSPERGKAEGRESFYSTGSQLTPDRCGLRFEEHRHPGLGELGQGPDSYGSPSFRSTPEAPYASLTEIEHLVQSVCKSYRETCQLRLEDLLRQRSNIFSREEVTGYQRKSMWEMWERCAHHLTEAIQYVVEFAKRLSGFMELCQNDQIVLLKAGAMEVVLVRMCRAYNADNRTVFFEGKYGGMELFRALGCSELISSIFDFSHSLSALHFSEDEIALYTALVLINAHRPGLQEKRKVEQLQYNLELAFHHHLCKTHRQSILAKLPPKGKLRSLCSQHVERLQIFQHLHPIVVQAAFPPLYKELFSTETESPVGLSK
In words: Inverse agonist activity at Gal4 DNA binding domain-tagged human RORgammat expressed in HEK293T cells assessed as effect on receptor-mediated transcriptional activity by luciferase reporter gene assay. The class given is functional, cell-based, HEK-293T. The procedure, abridged: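 293T cells transfected with a Gal4:RORγ luciferase reporter. Cells seeded day 1 and transfected day 2; compound added in assay medium after transfection. Day 3: cells lysed and luminescence read by dual-flash. Dose-response EC50 is the mean of at least two runs.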

For data set [17], the target named is T4, Nuclear receptor ROR-gamma. As to the kind of experiment: Inverse agonist activity at human recombinant GST-tagged RORgammat ligand binding domain assessed as effect on receptor-biotin tagged TRAP220 co-activator peptide interaction using 10 nM GST-RORgamma LBD by FRET-based assay. In outline:
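Recombinant human GST-RORγ LBD (10 nM) with 40 nM biotin-TRAP220 co-activator peptide, 50 nM SAAPC, 1.5 nM Eu-anti-GST IgG. Buffer: 20 mM Tris-HCl pH 7.0, 60 mM NaCl, 5 mM MgCl2, 1 mM DTT, 0.1% BSA, 1.0% DMSO. FRET read on plate reader. IC50 is the mean of at least two runs.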

Results on two compounds are retold here after ChEMBL document CHEMBL3596154, “Discovery of biaryl carboxylamides as potent RORγ inverse agonists” (Bioorg Med Chem Lett, 2015).

Each structure is given as a SMILES string.

Turning to `[2H]C([2H])([2H])N(C(=O)c1c(F)cccc1Cl)c1ccc(-c2cc(C(N)=O)ccc2Cl)cc1OCC(F)(F)F`, the values for the EC50 in [1] and in data set [2] were 8360 nM and 1930 nM, respectively. The Cmax was 1210 ng/mL in [3] and 2740 ng/mL in data set [9]. In data set [4], this compound showed a bioavailability of 41%. Further, the area under the curve AUC(0-inf) in [5] stood at 1540 ng·h/mL; in data set [6] it was 3130 ng·h/mL. Also, the Activity in data set [7] is recorded as less than 50%. The results for the hepatic extraction ratio in [8] and in [12] were 0.65 and 0.51, respectively. Besides, the half-life in data set [10] was 9.6 h. In the data set on Rattus norvegicus, this compound registered a CLH of 40%. In [11], the “inhibition (INH)” value is reported as less than 50%.
With `CN(C(=O)c1c(F)cccc1Cl)c1ccc(-c2cc(C(N)=O)ccc2Cl)cc1OCC(F)(F)F`, the Cmax amounted to 1010 ng/mL in data set [3] and 2350 ng/mL in data set [9]. Moreover, the “inhibition (INH)” value in data set [13] was “Not Active”. The same compound came in with a bioavailability in data set [4] of 28%. For the same compound, the area under the curve AUC(0-inf) in data set [5] amounted to 1130 ng·h/mL; in data set [6], 1550 ng·h/mL. In [14], the Papp B→A was 35.3 ×10⁻⁶ cm/s. Moreover, the hepatic extraction ratio in data set [8] turned out to be 0.83; in data set [12], 0.88. For the same compound, the Papp A→B in data set [15] is 32.2 ×10⁻⁶ cm/s. The same compound gave a half-life in data set [10] of 1.3 h. The compound further registered a CLH with Rattus norvegicus of 54%. Further, the EC50 in data set [16] amounted to 93 nM. Besides, the IC50 in [17] was found to be 11 nM.

As a reminder, the EC50 is the concentration that produces a half-maximal response. Broadly, the Cmax is the maximum level reached in the sampled fluid or tissue. Broadly, the bioavailability is the share of a dose that reaches the circulation, judged against a reference dose that is usually intravenous. Read a high bioavailability as much systemic uptake. For orientation: AUC(0-inf) means the area under the concentration-time curve extrapolated to infinity. A lower AUC(0-inf) goes with low exposure. One may read the half-life as the time needed for the level to fall by half in the phase considered. By Papp B→A is commonly meant how fast a substance crosses the layer from the basolateral side. The Papp A→B is the apparent permeability from the apical to the basolateral side of a cell layer. The term IC50 denotes the concentration needed to halve the response being measured.
